TbMetRS inhib: blocks T. brucei methionyl-tRNA synthetase activity. AID 624268. purified T. brucei MetRS, ATP depletion, Kinase-Glo luminescence. inhibition, % at 11.9 µM. 360,000 compounds, 0.4% hits;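 active = inhibition above a per-plate cutoff of the control wells' mean inhibition plus 3 SD, cut at about 5.5% in these data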;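 note: 0% = DMSO wells median and 100% = median of wells with control inhibitor compound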
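Material – parasite MetRS enzyme · Medium – HEPES-MgCl2-KCl buffer plus DTT, spermine, BSA, pyrophosphatase · Reagent – ATP, methionine and E. coli bulk tRNA substrates · Times – 15 min enzyme-compound preincubation, 2 h reaction, 10 min detection, 25 °C · Measured by – luminescence of leftover ATP · Evaluation – percent inhibition relative to median high and low control wells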
WT yeast gro inh: growth inhibition of WT yeast, mitochondrial fusion screen; mitochondrial fusion phenotypic screen, WT strain; inhibition, % at 10 µM; 190,000 compounds, 2.1% hits; AID 1362; in the data active = inhibition above about 58%; tested in S. cerevisiae
MPTP inh: inhibitors of mitochondrial permeability transition pore. isolated mouse mitochondria, Ca2+ swelling absorbance, 30 min. inhibition, % at 10 µM. 360,000 compounds, 1.4% hits. AID 602449;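 active = inhibition of 50% or more, scaled per plate between neutral and stimulator controls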;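 note: 0% = DMSO wells given calcium and 100% = 1 mM EGTA wells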
NR3A LBD binder: NR3A (human) ligand-binding domain modulation. Tm shift relative to glycine control, % at 25 µM. 340,000 compounds, 2.5% hits. NR3A LBD differential scanning fluorimetry, Tm shift; 0% = protein alone, 100% = glycine-bound protein;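 active = melting temperature shift of at least 10% of the positive control shift, at one fixed dose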
CHOP inhibitor: inhibitors of CHOP induction in ER stress response. inhibition, % at 10 µM. CHO-K1 CHOP-promoter luciferase, tunicamycin-induced, 15-18 h. 220,000 compounds, 3.8% hits;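 active = compounds that reduced the stress-induced luciferase reporter signal by more than about 70% of percent inhibition, limit read from the data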;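 note: 0% = tunicamycin plus vehicle and 100% = wells without tunicamycin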
EBV gp42 inh: EBV gp42 inhibition. inhibition, % (tested at 21.74 µM). Q1HVG2. 220,000 compounds, 0.42% hits. Fluorescence polarization binding assay, mP read-out; in the data active = inhibition above about 50%
Target sequence (Q1HVG2 whole entry, looked up): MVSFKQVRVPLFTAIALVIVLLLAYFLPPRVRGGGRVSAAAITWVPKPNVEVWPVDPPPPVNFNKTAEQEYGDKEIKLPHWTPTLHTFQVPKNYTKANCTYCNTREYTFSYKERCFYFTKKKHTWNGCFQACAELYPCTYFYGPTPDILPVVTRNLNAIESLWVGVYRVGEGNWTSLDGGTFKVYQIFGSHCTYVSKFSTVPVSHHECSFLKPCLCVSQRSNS
* marks the source's active call; other numbers are inactive results; . = no result given. In the library only some 6.4% were active in any assay of this set; here they are far more common.

SMILES	TbMetRS inhib	WT yeast gro inh	MPTP inh	NR3A LBD binder	CHOP inhibitor	EBV gp42 inh
CC(=O)Nc1ccc(C(=O)N/N=C/c2cccnc2)cc1	-1.9	1.6	-0.5	0.2	18.1	-0.3
CN(C)c1ccc(/C=N/NC(=O)c2nnn(-c3nonc3N)c2CN(C)c2ccccc2)cc1	-0.3	.	1.2	14.8*	.	.
O=S(=O)(Nc1cccc(S(=O)(=O)N2CCOCC2)c1)c1ccc(Cl)s1	-0.8	-7.8	-0.2	1.4	-11.2	-9.2
Cc1cc(/C=N/NC(N)=S)c(C)n1-c1ccc(Cl)c(Cl)c1	0.0	63.4	12.4	-1.0	27.2	-5.4
S=C(c1ccc(-c2cccc(Cl)c2)o1)N1CCCCC1	-0.2	58.1*	1.9	0.0	43.7	-4.7
CC(=O)Nc1ccc(NC(=O)c2cc(-n3cnnc3)ccc2Cl)cc1	0.1	-6.8	-1.8	-1.1	5.2	1.6
O=S(=O)(NCCCCNS(=O)(=O)c1ccc(F)cc1)c1ccc(F)cc1	-0.5	.	2.2	-0.2	.	.
COc1ccccc1OCCCCCc1c(C)n[nH]c1C	-0.4	-4.5	33.4	1.8	61.8	-8.0
CCOC(=O)c1ccc(NC(=S)N2CCSC2c2ccc(Cl)cc2)cc1 (stereo not given)	-1.0	59.8*	20.0	19.1*	45.3	7.5
O=C(NC(c1ccccc1)c1ccccc1)C1(c2cccs2)CCOCC1	-0.1	7.8	2.4	-1.5	-26.8	-20.2
O=C(O)c1ccc(-n2cncn2)c([N+](=O)[O-])c1	0.8	.	-0.5	1.2	11.7	-6.6
O=S(=O)(NCC(c1cccs1)N1CCc2ccccc2C1)c1ccccc1 (stereo not given)	-0.3	.	1.2	14.1*	.	.
Cc1cc(CSc2ccccc2)ccc1NC(=O)c1ccc(Br)cc1	0.3	0.3	8.7	-5.2	95.7*	2.1
O=C(O)c1cccc(CSc2nnc(COc3ccccc3)o2)c1	-1.5	10.3	-0.7	11.4*	52.0	7.4
NC(=O)COc1cc2oc(=O)c3c(c2cc1Cl)CCCC3	0.2	.	-1.4	-0.7	.	.
O=C(OCC#CCSc1nnc(-c2cccc3ccccc23)o1)c1ccc(F)cc1	0.3	.	-0.6	2.0	.	.
Cc1[nH]n(C2=NCCS2)c(=O)c1N=Nc1cccc(C(F)(F)F)c1	-0.7	84.2*	-29.0	-3.6	-32.1	-1.8
CCCCNC(=O)CCn1c(=O)c2ccccc2n(Cc2ccc(Cl)cc2)c1=O	-0.2	7.6	-0.4	-2.9	87.4*	-14.4
Cc1ccc(C(=O)Nc2ccccc2N2CCCCC2)cc1	-0.8	.	-0.4	2.1	.	.
COc1ccc(-c2cn[nH]c2-c2ccc(OCc3ccccc3)cc2O)cc1OC	-0.9	.	2.9	0.4	26.6	3.2
COc1ccccc1C(=O)Nc1ccc(C(=O)/C=C/c2cccs2)cc1	-0.6	10.6	3.5	11.2*	27.5	0.0
O=C(CSc1nc2c(c(=O)n1-c1ccc(Cl)cc1)SCC2)Nc1nccs1	-0.3	6.0	-1.3	15.2*	35.4	-18.2
COc1ccc(C2c3c(-c4ccccc4O)n[nH]c3C(=O)N2CCc2ccc(OC)c(OC)c2)cc1 (stereo not given)	0.0	-8.2	7.2	-10.2	22.8	15.7
COC(=O)c1cc(OC(=O)c2ccc(=O)[nH]c2)cc(C(=O)OC)c1	-0.7	.	-0.2	-0.3	.	.
CCCOc1ccc(C(=O)Nc2ccc(N(C)C)cc2)cc1	-0.2	-14.2	1.7	-4.3	9.8	-20.8
SMILES	TbMetRS inhib	WT yeast gro inh	MPTP inh	NR3A LBD binder	CHOP inhibitor	EBV gp42 inh
O=C(COc1ccc(C(=S)N2CCC(Cc3ccccc3)CC2)cc1)N1CCOCC1	-0.4	25.7	-1.3	-1.1	43.6	7.2
CCCCN(CC)CCNC(=O)Cn1cnc2sc(C)c(S(=O)(=O)N3CCOCC3)c2c1=O	-0.2	11.5	0.5	0.8	4.3	-1.0
OC(CNCc1ccc(-c2ccccc2)cc1)c1ccccc1 (stereo not given)	-0.3	60.3*	9.9	-0.9	38.4	-1.2
O=C(Nc1ccccc1N1CCCCC1)c1ccccc1F	-0.5	81.5*	0.6	1.6	-26.8	-4.8
CCOc1cc(/C=N/NS(=O)(=O)c2ccccc2)ccc1OS(=O)(=O)c1ccc(C)cc1	-0.3	-18.2	4.0	20.0*	86.7*	-11.9
O=C(Oc1ccc2ccccc2c1Cl)N1CCCCCC1	-1.4	81.1*	-0.9	1.3	-2.4	1.1
O=C(Nc1cc(S(=O)(=O)N2CCOCC2)ccc1Cl)C(=O)c1c(-c2ccccc2)cc2ccccn12	0.5	98.5*	4.4	-0.4	53.2	-22.6
NC(=O)C1(N2CCCCC2)CCN(C2CC(=O)N(CCc3ccccc3)C2=O)CC1 (stereo not given)	-1.7	17.9	-1.2	-3.1	10.9	-4.5
CN(CC/C=C1/c2ccccc2CSc2ccccc21)CCCO	0.0	7.3	-1.0	-5.5	1.1	1.2
COc1ccc(NC(=O)Cn2cnc3c(oc4nc5c(cc43)COC(C)(C)C5)c2=O)cc1	-0.8	.	0.6	-2.9	3.7	-6.8
CCCn1c(=O)c2sccc2n2c(CCCC(=O)NCC3CCCO3)nnc12 (stereo not given)	-0.8	.	-1.1	0.8	.	.
CCNC(=S)NNC(=O)c1cc(-c2ccc(OCC)cc2)nc2ccccc12	-7.4	65.9*	1.6	1.3	48.9	-6.7
CSc1ncccc1C(=O)Nc1ncc(C)s1	0.1	.	-1.0	-0.4	.	.
C#CCOCCOCCOCCNc1nc(N2CCN(C(=O)CCCCCCCCCCNC(=O)[C@H](CCCCN)n3cc(CCCC(=O)O)nn3)CC2)nc(N2CCN(C(=O)CCCCCCCCCCNC(=O)[C@H](CCCCN)n3cc(CCCC(=O)O)nn3)CC2)n1	-0.6	.	-1.6	-6.6	.	.
CC(=O)n1c2ccccc2c2ccccc21	-1.2	0.9	-0.7	6.5	-12.8	-13.3
COc1cc(OC)cc(C(=O)NCC(=O)OCC(=O)c2cc(C)n(Cc3ccco3)c2C)c1	0.3	15.4	4.3	18.6*	30.2	-6.2
CCn1c2c(c3cc(Br)ccc31)CCC/C2=N\O	1.2	4.4	1.4	-2.7	89.6*	-6.4
O=[N+]([O-])c1ccc(O)c(C=NNc2ccc(S(=O)(=O)O)cc2)c1	-0.1	.	-0.8	-14.4	.	.
CCN(CC)S(=O)(=O)c1ccc(N2CCCC2)c(C(=O)Nc2ccc(OC)c(Cl)c2)c1	-0.2	-12.3	2.3	-6.0	31.3	2.7
Cc1ccc(-c2cc(-c3ccccc3Cl)c(C#N)c(N)n2)o1	0.0	1.5	-1.2	-5.5	58.9	15.2
O=C(CN1CCOCC1)Nc1ccc(Oc2ccccc2)cc1	-0.3	3.3	2.0	1.2	5.9	6.0
CCn1cc(C(=O)OCC(=O)OC2CC(C)CCC2C(C)C)c(=O)c2ccc(C)nc21 (stereo not given)	1.1	70.5*	4.4	2.8	88.6*	-10.1
O=C(COc1ccccc1Cl)Nc1ccc(NC(=O)c2ccco2)cc1	-0.2	.	0.2	14.8*	.	.
CCOc1cc(/C=N/NC(=O)c2ccncc2)ccc1OC(=O)c1ccc([N+](=O)[O-])cc1	-0.4	4.0	0.4	-0.7	81.3*	-1.0
